The source made the active and inactive calls. The rule behind the calls is not given here.
Legend:
[1] = molecular target: Tissue-type plasminogen activator (Homo sapiens) (UniProt P00750); test: Ratio of inactivation to apparent binding constant against tissue plasminogen activator (t-PA);NI=no inhibition
Summary of the method: (§1)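 t-PA (0.75 μM) preincubated with inhibitor 0.37-1 mM at pH 7.5, 25 °C. Aliquots assayed periodically for remaining amidolytic activity with p-nitroanilide substrate. kobs from semilogarithmic plots.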

[2] = molecular target: Plasminogen (Homo sapiens) (UniProt P00747); test: Ratio of inactivation to apparent binding constant against plasmin;NI=no inhibition
Chain of Plasminogen (Homo sapiens) (P00747 97-580 limits assumed): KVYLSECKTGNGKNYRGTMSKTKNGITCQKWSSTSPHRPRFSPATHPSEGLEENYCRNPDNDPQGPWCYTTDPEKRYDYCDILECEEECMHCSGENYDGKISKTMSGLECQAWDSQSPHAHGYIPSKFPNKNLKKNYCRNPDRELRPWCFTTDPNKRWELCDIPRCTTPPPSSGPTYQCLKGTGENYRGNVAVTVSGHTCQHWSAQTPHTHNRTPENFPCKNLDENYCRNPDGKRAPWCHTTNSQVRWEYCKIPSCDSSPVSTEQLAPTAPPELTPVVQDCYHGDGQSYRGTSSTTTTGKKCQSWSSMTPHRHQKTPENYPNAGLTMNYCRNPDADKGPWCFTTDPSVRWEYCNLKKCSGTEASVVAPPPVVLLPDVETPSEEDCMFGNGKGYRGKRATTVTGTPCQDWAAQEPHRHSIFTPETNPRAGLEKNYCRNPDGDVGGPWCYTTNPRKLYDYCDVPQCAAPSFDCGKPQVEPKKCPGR
Chain of Plasminogen (Homo sapiens) (P00747 581-810 limits assumed): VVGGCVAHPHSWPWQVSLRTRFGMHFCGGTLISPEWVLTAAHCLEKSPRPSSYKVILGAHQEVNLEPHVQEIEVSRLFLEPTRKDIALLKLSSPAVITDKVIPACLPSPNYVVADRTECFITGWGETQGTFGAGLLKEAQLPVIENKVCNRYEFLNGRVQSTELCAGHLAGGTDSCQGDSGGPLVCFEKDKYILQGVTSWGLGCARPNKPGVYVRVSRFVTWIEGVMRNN
Summary of the method: (§2)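 Plasmin (1 μM; 0.7 μM in one series) preincubated with inhibitor 34-560 μM at pH 7.5, 25 °C. Aliquots assayed for residual activity on S-2251. kobs from semilog plots; kinact/KI from Kitz-Wilson analysis or as kobs/[I].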

[3] = molecular target: T1, Serine protease 1 (Bos taurus) (UniProt P00760); test: Inactivation constant determined against bovine trypsin
T1 sequence (whole entry): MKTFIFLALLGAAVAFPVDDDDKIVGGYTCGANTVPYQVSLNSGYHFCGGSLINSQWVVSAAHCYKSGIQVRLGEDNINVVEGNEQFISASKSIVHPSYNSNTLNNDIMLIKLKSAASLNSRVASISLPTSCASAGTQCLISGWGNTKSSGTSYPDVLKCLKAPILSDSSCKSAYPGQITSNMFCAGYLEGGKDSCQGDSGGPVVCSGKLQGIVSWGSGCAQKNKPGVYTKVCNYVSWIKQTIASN
Summary of the method: (§3)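 Pseudo-first-order inactivation at pH 7.5, 25 °C, inhibitor in excess. Two methods. Preincubation: aliquots taken over time and assayed for residual activity, kobs from semilog plots. Progress curve: continuous A405 with chromogenic substrate present, vs blank with inhibitor and substrate (trypsin 0.5 μM, BAPNA 0.3 mM, 1.5% DMSO; urokinase 31 nM, S-2444). KI and kinact from double-reciprocal (Wilkinson) fits.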

[4] = molecular target: Prothrombin (Homo sapiens) (UniProt P00734); test: Ratio of inactivation to apparent binding constant against thrombin;NI=no inhibition
Summary of the method: (§4)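 Thrombin (0.1 μM) preincubated with 300 μM inhibitor at pH 7.5, 25 °C. Timed aliquots assayed for residual activity with S-2238. Pseudo-first-order kobs from semilog plot of remaining activity vs time.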

Serine protease 1 = molecular target: T2, Serine protease 1 (Bos taurus, UniProt P00760); test: Apparent binding constant against bovine trypsin; summary of the method: as §3
T2 sequence (P00760 whole entry): T1 sequence (whole entry)

[5] = molecular target: T1, Serine protease 1 (Bos taurus); test: Ratio of inactivation to apparent binding constant against bovine trypsin; summary of the method: as §3
[6] = molecular target: T3, Urokinase-type plasminogen activator (Homo sapiens, UniProt P00749); test: Apparent binding constant against Human urokinase; summary of the method: as §3
[7] = molecular target: T3, Urokinase-type plasminogen activator; test: Inactivation constant determined against urokinase; summary of the method: as §3
Trypsin (Sus scrofa) [8] = molecular target: Trypsin (Sus scrofa) (UniProt P00761); test: Ratio of inactivation to apparent binding constant against porcine trypsin
Chain of Trypsin (Sus scrofa) (P00761 whole entry, looked up): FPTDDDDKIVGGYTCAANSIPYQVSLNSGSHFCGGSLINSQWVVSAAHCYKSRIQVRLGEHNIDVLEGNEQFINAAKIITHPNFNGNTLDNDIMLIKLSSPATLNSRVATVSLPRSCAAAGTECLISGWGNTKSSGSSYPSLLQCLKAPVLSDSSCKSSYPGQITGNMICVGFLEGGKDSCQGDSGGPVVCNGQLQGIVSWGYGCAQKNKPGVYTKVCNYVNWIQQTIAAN

Trypsin (Sus scrofa) [9] = molecular target: Trypsin (Sus scrofa) (UniProt P00761); test: Inactivation constant determined against porcine trypsin
[10] = molecular target: T3, Urokinase-type plasminogen activator; test: Ratio of inactivation to apparent binding constant against human urokinase; summary of the method: as §3
[11] = molecular target: Plasminogen (Homo sapiens) (UniProt P00747); test: Ratio of inactivation to apparent binding constant against plasmin; summary of the method: as §2
[12] = molecular target: T3, Urokinase-type plasminogen activator; test: Ratio of inactivation to apparent binding constant against human urokinase; NI=no inhibition
[13] = molecular target: T1, Serine protease 1 (Bos taurus); test: Ratio of inactivation to apparent binding constant against bovine trypsin;NI=no inhibition
[14] = molecular target: T3, Urokinase-type plasminogen activator; test: Ratio of inactivation to apparent binding constant against human urokinase (obtained as k obs/[I] at low inhibitor concentration)
Summary of the method: (§5)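 For weak inactivation, kinact/KI taken as kobs/[I] at low inhibitor concentration. Preincubation at pH 7.5, 25 °C: trypsin 4.5 μM or urokinase 55 μM with excess inhibitor. Aliquots diluted (or filtered at 4 °C) and assayed for residual activity on BAPNA or S-2444. kobs by least squares of semilog remaining activity vs time.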

[15] = molecular target: T1, Serine protease 1 (Bos taurus); test: Ratio of inactivation to apparent binding constant against bovine trypsin (obtained as k obs/[I] at low inhibitor concentration); summary of the method: as §5
[16] = molecular target: T1, Serine protease 1 (Bos taurus)
[17] = molecular target: T3, Urokinase-type plasminogen activator
[18] = molecular target: Prothrombin (Homo sapiens) (UniProt P00734); test: Ratio of inactivation to apparent binding constant against thrombin; summary of the method: as §4
[19] = molecular target: Tissue-type plasminogen activator (Homo sapiens) (UniProt P00750); test: Ratio of inactivation to apparent binding constant against tissue plasminogen activator (t-PA); summary of the method: as §1

Chain of Tissue-type plasminogen activator (Homo sapiens) (P00750 36-562 limits assumed): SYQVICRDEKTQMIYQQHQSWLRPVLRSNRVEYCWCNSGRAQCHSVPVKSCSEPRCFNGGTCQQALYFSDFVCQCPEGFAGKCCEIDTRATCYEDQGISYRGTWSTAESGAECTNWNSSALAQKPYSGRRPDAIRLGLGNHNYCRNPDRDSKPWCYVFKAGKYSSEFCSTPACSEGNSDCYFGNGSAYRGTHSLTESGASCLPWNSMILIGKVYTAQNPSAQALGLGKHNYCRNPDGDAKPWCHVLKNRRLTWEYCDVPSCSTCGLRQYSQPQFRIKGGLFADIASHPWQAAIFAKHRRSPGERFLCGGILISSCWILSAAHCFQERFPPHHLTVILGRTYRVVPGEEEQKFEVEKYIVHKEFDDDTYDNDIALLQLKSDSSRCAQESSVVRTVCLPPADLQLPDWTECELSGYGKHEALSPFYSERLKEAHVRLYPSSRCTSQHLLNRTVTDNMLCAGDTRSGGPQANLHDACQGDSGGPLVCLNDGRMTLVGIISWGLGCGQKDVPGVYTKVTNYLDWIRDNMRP

Row | Compound | Ratio [1] | Ratio [2] | K inact [3] | Ratio [4] | Ki (Serine protease 1) | Ratio [5] | Ki [6] | K inact [7] | Ratio [10] | Ratio [11] | Ratio [13] | further results
1 | NCCCCC1NC(=O)CNC(=O)c2cc(ccc2CBr)NC1=O (stereo unspecified) | inactive | inactive | 0.02 s⁻¹ | inactive | 80 µM | 250 M⁻¹ s⁻¹ |  |  |  |  |  | 
2 | N=C(N)NCCCC1NC(=O)CNC(=O)c2cc(ccc2CBr)NC1=O (stereo unspecified) | inactive |  | 0.031 s⁻¹ | inactive | 55 µM | 560 M⁻¹ s⁻¹ | 92 µM | 0.017 s⁻¹ | 185 M⁻¹ s⁻¹ | 2 M⁻¹ s⁻¹ |  | Ratio (Trypsin (Sus scrofa) [8]): 2050 M⁻¹ s⁻¹; K inact (Trypsin (Sus scrofa) [9]): 0.041 s⁻¹
3 | NCCCCC1NC(=O)CNC(=O)c2cc(CBr)ccc2NC1=O (stereo unspecified) | inactive | inactive |  | inactive |  |  |  |  |  |  | inactive | Ratio [12]: inactive
4 | C[S+](Cc1ccc2c(c1)C(=O)NCC(=O)NC(CCCN=C(N)N)C(=O)N2)c1ccccc1 (stereo unspecified) | inactive | inactive |  | inactive |  |  |  |  |  |  |  | Ratio [14]: 14 M⁻¹ s⁻¹; Ratio [15]: 50 M⁻¹ s⁻¹
5 | C[S+](Cc1ccc2cc1C(=O)NCC(=O)NC(CCCCN)C(=O)N2)c1ccccc1 (stereo unspecified) | inactive |  | 0.0075 s⁻¹ | inactive | 8.7 µM | 860 M⁻¹ s⁻¹ | 500 µM | 0.077 s⁻¹ | 154 M⁻¹ s⁻¹ | 75 M⁻¹ s⁻¹ |  | 
6 | C[S+](Cc1ccc2cc1C(=O)NCC(=O)NC(CCCN=C(N)N)C(=O)N2)c1ccccc1 (stereo unspecified) | 1 M⁻¹ s⁻¹ |  |  | 12 M⁻¹ s⁻¹ | 12 µM | 916 M⁻¹ s⁻¹ | 9 µM |  | 2330 M⁻¹ s⁻¹ | 40 M⁻¹ s⁻¹ |  | kinact [16]: 0.011 s⁻¹; kinact [17]: 0.021 s⁻¹
7 | N=C(N)NCCCC1NC(=O)CNC(=O)c2cc(CBr)ccc2NC1=O (stereo unspecified) |  |  |  |  |  |  |  |  |  | No inactivation | 5 M⁻¹ s⁻¹ | Ratio [18]: No inactivation; Ratio [12]: 14 M⁻¹ s⁻¹; Ratio [19]: No inactivation
8 | C[S+](Cc1ccc2c(c1)C(=O)NCC(=O)NC(CCCCN)C(=O)N2)c1ccccc1 (stereo unspecified) | inactive | inactive |  | inactive |  |  |  |  | 25 M⁻¹ s⁻¹ |  | inactive | 
9 | C[S+](C)Cc1ccc2cc1C(=O)NCC(=O)NC(CCCN=C(N)N)C(=O)N2 (stereo unspecified) | inactive | inactive |  | inactive |  | 1 M⁻¹ s⁻¹ | 41 µM | 0.014 s⁻¹ | 341 M⁻¹ s⁻¹ |  |  | 
10 | C[S+](C)Cc1ccc2cc1C(=O)NCC(=O)NC(CCCCN)C(=O)N2 (stereo unspecified) | inactive | inactive |  | inactive |  |  |  |  |  |  | inactive | 
